According to ChEMBL document CHEMBL2417519, “Structure-activity relationships for ketamine esters as short-acting anaesthetics” (Bioorg Med Chem, 2013):

How the values were obtained:
Type in all cases: functional
[1] = test system: Rattus norvegicus; assay: Anesthetic effect in iv dosed Sprague-Dawley rat assessed as time required to walk
In short: (§1)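 Adult female Sprague-Dawley rats (~350–450 g), restrained, tail marginal vein cannulated; drug at 10 mg/ml given by continuous iv infusion, initially 20 mg/kg/min until pedal withdrawal reflex score PWR = 1, then 6.7 mg/kg/min titrated up-and-down to keep dorsal recumbency and PWR = 1 to 10 min before cessation. Three rats per study, each its own ketamine control; randomised order, ≥1 h recovery between experiments.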

[2] = test system: Rattus norvegicus; assay: Analgesic effect in iv dosed Sprague-Dawley rat assessed as dose required to cause pedal withdrawal reflex; in short: as §1
[3] = test system: Rattus norvegicus; assay: Anesthetic effect in iv dosed Sprague-Dawley rat assessed as duration of recovery of righting reflex; in short: as §1
[4] = test system: Rattus norvegicus; assay: Anesthetic effect in iv dosed Sprague-Dawley rat assessed as duration of loss of righting reflex; in short: as §1
[5] = test system: Rattus norvegicus; assay: Analgesic effect in iv dosed Sprague-Dawley rat assessed as time required to cause pedal withdrawal reflex; in short: as §1
[6] = test system: Rattus norvegicus; assay: Anesthetic effect in iv dosed Sprague-Dawley rat assessed as dose required to cause loss of righting reflex; in short: as §1

| Compound | Time [1] | Activity [2] | Time [3] | Time [4] | Time [5] | Activity [6] |
| --- | --- | --- | --- | --- | --- | --- |
| CN(C)[C@]1(c2ccccc2Cl)CCCCC1=O.Cl | 1215 s | 35 mg/kg | 880 s | 94 s | 103 s | 32 mg/kg |
| Cl.O=C1CCCC[C@]1(NCCCO)c1ccccc1Cl | 588 s | 34 mg/kg | 341 s | 59 s | 102 s | 21 mg/kg |
| CC(=O)OCCCN[C@]1(c2ccccc2Cl)CCCCC1=O.Cl | – | 34 mg/kg | – | 81 s | – | 26 mg/kg |
| CCOC(=O)CCN[C@]1(c2ccccc2Cl)CCCCC1=O.Cl | 80 s | 62 mg/kg | 62 s | 171 s | 185 s | 59 mg/kg |
| CC(C)OC(=O)CCN[C@]1(c2ccccc2Cl)CCCCC1=O.Cl | – | 84 mg/kg | 15 s | – | – | 74 mg/kg |
| CC(C)OC(=O)CCN[C@@]1(c2ccccc2Cl)CCCCC1=O.Cl | 900 s | 82 mg/kg | 0 s | 170 s | 190 s | 71 mg/kg |
| CCCOC(=O)CCNC1(c2ccccc2Cl)CCCCC1=O.Cl (racemic) | 0 s | 136 mg/kg | 0 s | 404 s | 420 s | 131 mg/kg |
| CCOC(=O)CCCNC1(c2ccccc2Cl)CCCCC1=O.Cl (racemic) | 170 s | 44 mg/kg | 95 s | 70 s | – | 24 mg/kg |
| CC(C)OC(=O)CCCNC1(c2ccccc2Cl)CCCCC1=O.Cl (racemic) | 110 s | 66 mg/kg | 37 s | – | – | 42 mg/kg |
| CCCOC(=O)CCCNC1(c2ccccc2Cl)CCCCC1=O.Cl (racemic) | 65 s | 209 mg/kg | 10 s | 329 s | 558 s | 137 mg/kg |
| CCOC(=O)CCCCNC1(c2ccccc2Cl)CCCCC1=O.Cl (racemic) | 112 s | 57 mg/kg | – | 97 s | – | 34 mg/kg |
| CC(C)OC(=O)CCCCNC1(c2ccccc2Cl)CCCCC1=O.Cl (racemic) | 320 s | 38 mg/kg | 180 s | – | – | 38 mg/kg |
| CCCOC(=O)CCCCNC1(c2ccccc2Cl)CCCCC1=O.Cl (racemic) | 90 s | 83 mg/kg | 45 s | 271 s | 277 s | 82 mg/kg |
| CN(C)C1(c2ccccc2Cl)CCCCC1=O.Cl (racemic) | 1740 s | 43 mg/kg | 1500 s | 125 s | 130 s | 43 mg/kg |
| CCOC(=O)CCN(C)C1(c2ccccc2Cl)CCCCC1=O (racemic) | 0 s | 99 mg/kg | 0 s | 280 s | 290 s | 95 mg/kg |
| CCOC(=O)CCCN(C)C1(c2ccccc2Cl)CCCCC1=O.Cl (racemic) | 0 s | – | 0 s | 600 s | 600 s | – |
| COC(=O)CCCCN(C)C1(c2ccccc2Cl)CCCCC1=O (racemic) | – | – | 0 s | 420 s | – | – |
| CCOC(=O)CCNC1(c2ccccc2Cl)CCCCC1=O.Cl (racemic) | – | 55 mg/kg | – | – | – | 48 mg/kg |
| CC(C)OC(=O)CCNC1(c2ccccc2Cl)CCCCC1=O.Cl (racemic) | – | 37 mg/kg | 83 s | – | – | 33 mg/kg |
| CNC1(c2ccccc2Cl)CCCCC1=O (racemic) [KETAMINE] | 900 s | 21 mg/kg | 480 s | 51 s | 60 s | 17 mg/kg |
